The results in this text go back to ChEMBL document CHEMBL3352570, “ST7612AA1, a thioacetate-ω(γ-lactam carboxamide) derivative selected from a novel generation of oral HDAC inhibitors” (J Med Chem, 2014).

In one series the target is Histone deacetylase 3 (Homo sapiens, UniProt O15379). Description: Inhibition of HDAC3 (unknown origin) using fluorogenic tetrapeptide RHKK(Ac) substrate by fluorescence assay.
Series [1] concerns the target T1, Protein deacetylase HDAC6 (Homo sapiens, UniProt Q9UBN7).
T1 sequence (Q9UBN7 whole entry): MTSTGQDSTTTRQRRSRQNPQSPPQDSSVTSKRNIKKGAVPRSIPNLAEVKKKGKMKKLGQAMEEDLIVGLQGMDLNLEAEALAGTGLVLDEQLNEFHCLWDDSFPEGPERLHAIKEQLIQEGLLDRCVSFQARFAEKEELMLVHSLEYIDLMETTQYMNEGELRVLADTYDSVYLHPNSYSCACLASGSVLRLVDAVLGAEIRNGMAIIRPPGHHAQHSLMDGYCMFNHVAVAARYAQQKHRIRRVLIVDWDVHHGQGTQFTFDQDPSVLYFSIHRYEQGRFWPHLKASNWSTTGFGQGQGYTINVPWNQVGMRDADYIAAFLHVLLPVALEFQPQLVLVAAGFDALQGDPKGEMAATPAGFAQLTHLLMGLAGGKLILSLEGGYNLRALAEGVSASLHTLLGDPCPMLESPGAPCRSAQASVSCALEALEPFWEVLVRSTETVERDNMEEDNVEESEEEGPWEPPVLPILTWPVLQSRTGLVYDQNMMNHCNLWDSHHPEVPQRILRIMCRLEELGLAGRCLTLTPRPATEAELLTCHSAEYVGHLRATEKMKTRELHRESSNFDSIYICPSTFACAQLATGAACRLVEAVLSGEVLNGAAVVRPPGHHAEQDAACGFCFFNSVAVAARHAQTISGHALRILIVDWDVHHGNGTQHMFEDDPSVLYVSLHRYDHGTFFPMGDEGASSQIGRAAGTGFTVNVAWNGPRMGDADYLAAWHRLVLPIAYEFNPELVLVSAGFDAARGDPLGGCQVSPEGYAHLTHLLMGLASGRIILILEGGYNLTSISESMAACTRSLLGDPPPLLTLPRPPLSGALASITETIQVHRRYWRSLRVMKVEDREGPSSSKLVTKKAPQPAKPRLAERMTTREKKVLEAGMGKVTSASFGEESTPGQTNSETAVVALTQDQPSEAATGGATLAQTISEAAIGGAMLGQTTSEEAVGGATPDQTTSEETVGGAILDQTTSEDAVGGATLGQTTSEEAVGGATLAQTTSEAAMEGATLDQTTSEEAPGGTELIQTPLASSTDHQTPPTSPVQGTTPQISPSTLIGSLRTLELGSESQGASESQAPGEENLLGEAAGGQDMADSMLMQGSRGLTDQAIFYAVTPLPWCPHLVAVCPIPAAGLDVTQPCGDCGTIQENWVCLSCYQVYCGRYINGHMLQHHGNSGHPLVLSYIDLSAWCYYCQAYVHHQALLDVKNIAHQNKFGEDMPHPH
Description: Inhibition of HDAC6 (unknown origin) using fluorogenic tetrapeptide RHKK(Ac) substrate by fluorescence assay.

Series [2] concerns the target T2, Polyamine deacetylase HDAC10 (Homo sapiens, UniProt Q969S8).
T2 sequence (Q969S8 whole entry): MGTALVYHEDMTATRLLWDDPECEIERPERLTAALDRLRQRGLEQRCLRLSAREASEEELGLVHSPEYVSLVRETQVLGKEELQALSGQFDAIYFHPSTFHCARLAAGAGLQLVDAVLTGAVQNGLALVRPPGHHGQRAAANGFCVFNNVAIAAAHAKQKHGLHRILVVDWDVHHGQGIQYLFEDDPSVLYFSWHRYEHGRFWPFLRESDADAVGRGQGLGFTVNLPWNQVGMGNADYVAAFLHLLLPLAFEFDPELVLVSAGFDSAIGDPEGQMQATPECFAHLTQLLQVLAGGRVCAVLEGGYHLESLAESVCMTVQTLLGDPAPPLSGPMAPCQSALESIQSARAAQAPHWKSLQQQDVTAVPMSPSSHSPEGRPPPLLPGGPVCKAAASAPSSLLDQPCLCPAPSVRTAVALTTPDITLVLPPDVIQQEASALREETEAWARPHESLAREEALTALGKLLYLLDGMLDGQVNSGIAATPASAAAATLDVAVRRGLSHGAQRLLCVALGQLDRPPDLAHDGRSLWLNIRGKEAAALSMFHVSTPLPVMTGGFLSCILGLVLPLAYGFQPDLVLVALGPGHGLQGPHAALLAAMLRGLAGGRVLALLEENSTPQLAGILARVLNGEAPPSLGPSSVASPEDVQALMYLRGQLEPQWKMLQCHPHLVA
Put plainly: Inhibition of HDAC10 (unknown origin) using fluorogenic tetrapeptide RHKK(Ac) substrate by fluorescence assay.

Another series has as its target T3, Histone deacetylase 11 (Homo sapiens, UniProt Q96DB2).
T3 sequence (Q96DB2 whole entry): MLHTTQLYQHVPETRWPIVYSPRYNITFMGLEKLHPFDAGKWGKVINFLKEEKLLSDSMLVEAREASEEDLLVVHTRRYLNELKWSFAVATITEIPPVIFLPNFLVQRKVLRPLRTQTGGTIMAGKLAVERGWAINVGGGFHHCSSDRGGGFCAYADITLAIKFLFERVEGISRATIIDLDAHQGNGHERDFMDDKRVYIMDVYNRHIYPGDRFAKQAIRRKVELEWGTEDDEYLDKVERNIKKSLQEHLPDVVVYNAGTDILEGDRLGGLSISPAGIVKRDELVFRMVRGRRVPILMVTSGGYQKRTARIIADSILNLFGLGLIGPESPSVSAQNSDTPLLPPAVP
Put plainly: Inhibition of HDAC11 (unknown origin) using fluorogenic tetrapeptide RHKK(Ac) substrate by fluorescence assay.

The nature of series [3]: Half life in human hepatocytes at 5 uM by LCMS/MS analysis. Type of series: ADME, cell-based, Hepatocyte. The method, boiled down: (§1)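 Incubation in human hepatocytes. […] Values are means of at least three experiments.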
Series [4] is described as follows: Intrinsic clearance in human hepatocytes assessed per million cells at 5 uM by LCMS/MS analysis. Type of series: ADME, cell-based, Hepatocyte. As to conditions: read-out: CLH. In short, it runs like this:
as §1

The nature of series [5]: Efflux ratio of permeability from apical to basolateral side to basolateral to apical side of human Caco2 cells. As to conditions: caco-2. Type of series: ADME, cell-based. In short, it runs like this: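 Caco-2 monolayers; the efflux ratio is flux in the apical-to-basolateral direction over flux in the basolateral-to-apical direction. Means of at least three experiments.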

A further series concerns Mus musculus. Put plainly: Toxicity in human HCT116 cells xenografted athymic nude mouse assessed as body weight loss at 100 mg/kg, po qd for 5 days a week for 3 weeks. The series is classed as organism-based, HCT-116. More on the design: dose 100 mg/kg, route oral. Conditions: in vivo. The method, boiled down: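 Nude mice (female, athymic, 5–6 weeks) carried sc right-flank xenografts of 5 × 10⁶ cells per 100 μL. Oral treatment once daily started 3 days after inoculation.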

Chain of Histone deacetylase 3 (O15379 whole entry): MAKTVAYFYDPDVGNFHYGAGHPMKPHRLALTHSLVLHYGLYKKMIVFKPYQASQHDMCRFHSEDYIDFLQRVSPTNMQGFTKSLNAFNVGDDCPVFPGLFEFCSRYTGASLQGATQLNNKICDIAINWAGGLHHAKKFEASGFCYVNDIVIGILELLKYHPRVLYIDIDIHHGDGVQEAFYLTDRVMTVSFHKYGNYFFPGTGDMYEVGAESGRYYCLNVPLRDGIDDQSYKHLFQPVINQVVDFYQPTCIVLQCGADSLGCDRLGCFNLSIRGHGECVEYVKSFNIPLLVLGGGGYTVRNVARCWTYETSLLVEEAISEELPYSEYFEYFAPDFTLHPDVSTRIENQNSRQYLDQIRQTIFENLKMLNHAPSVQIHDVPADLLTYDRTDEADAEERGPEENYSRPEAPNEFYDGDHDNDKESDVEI

On to `O=C1CC[C@@H](C(=O)N[C@H](CCCCCS)C(=O)Nc2ccccc2)N1`, for which the IC50 against Histone deacetylase 3 was determined as 5 nM; in series [1], 3 nM; in series [2] it was 11 nM; against Histone deacetylase 11 it was 14 nM. The compound further yielded a half-life at 5 µM in series [3] of 45 min. In addition, in series [4], the hepatocyte CLint at 5 µM came to 15.4 µL/min/1e6 cells. Moreover, the Ratio in series [5] was found to be 5.2. Further, the Activity with Mus musculus was 3%.
